The text below walks through data of PubChem BioAssay.

The source made the active and inactive calls.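 Rule for the calls, unless noted: active = GFP response above 150% of the DMSO level; inconclusive = fewer than 70 events counted for a yeast strain; inactive = the rest.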

Experiment [1] in a line: hit retest on RPL19A-GFP reporter strain – cell-based, S. cerevisiae, flow cytometry, cherry picks, mother/daughter gates, confirmation (AID 2270;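 active = GFP response below 50% of the DMSO control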). The following applies: 3 h, at 10 µM, stronger effect = lower value, 100 = same GFP as DMSO wells. For orientation: Flow cytometry measures light scatter and fluorescence of single cells or particles in a stream.
The nature of experiment [2]: yeast TOR pathway reporter LAP4-GFP change – cell-based, cherry picks, flow cytometry, mother/daughter gates, confirmation (AID 2271;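 active = GFP response above 150% of the DMSO control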;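 note: ratio of sample to DMSO plate mean so 100% equals DMSO level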). Conditions: S. cerevisiae LAP4-GFP strain, 3 h, at 10 µM, stronger effect = higher value, 100 means same as DMSO control. The method in brief:
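Test system: GFP-fusion yeast strain. Medium: synthetic complete (SC) yeast growth medium. Timing: 3 h treatment at 30 °C with rotation. Measured by: GFP by flow cytometry. Control set: positive rapamycin (400 ng/mL), negative DMSO.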

Experiment [3] in a line: TOR pathway reporter MEP2-GFP, retest of hits – S. cerevisiae, flow cytometry GFP, cherry picks, confirmation (AID 2272;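 active = GFP response above 150% of the DMSO control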;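 note: ratio of well signal to plate DMSO mean so 100% equals DMSO level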). The following applies: S. cerevisiae MEP2-GFP strain, 3 h, at 10 µM, stronger effect = higher value.
The nature of experiment [4]: yeast AGP1-GFP fluorescence change, single-dose – cell-based, flow cytometry, S. cerevisiae, cherry picks, confirmation (AID 2273).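 Note: median GFP channel fluorescence over the whole cell population gate.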 Conditions: S. cerevisiae AGP1-GFP strain, 3 h, at 10 µM.
A short description of experiment [5]: TOR pathway CIT2 reporter hit retest – S. cerevisiae, GFP fusion, cherry picks, mother/daughter gates, confirmation (AID 2274). The following applies: S. cerevisiae CIT2-GFP strain, flow cytometry, 3 h, at 10 µM, stronger effect = higher value.
Where [6] appears, read: measured here: daughter cell gate.
[7] abbreviates: measured here: mother cell gate.
The mark [8] stands for this setting: measured here: daughter cell gate response.
Where [9] appears, read: measured here: mother cell gate response.

Regarding `COc1ccc2cc(-c3cc(C(=O)O)c4ccccc4n3)ccc2c1`, the GFP response vs DMSO is 98.6% (inactive) in experiment [1], 95.9% in experiment [1] (setting [6]), 98.2% in experiment [1] (setting [7]) and 107% (inactive) in experiment [3]. Besides, the GFP response relative to DMSO was 99.8% (inactive) in experiment [2], 100% in experiment [2] (setting [8]) and 101% in experiment [2] (setting [9]). Moreover, the GFP response, % of DMSO in experiment [4] is 96.5% (inactive); in experiment [5] it was 145% (inactive); in experiment [5] (setting [6]) it was 128%; in experiment [5] (setting [7]), 152%.
For the compound `Cc1cc(O)c(C(=O)/C=C/c2cccc([N+](=O)[O-])c2)c(=O)o1`, the GFP response vs DMSO in experiment [1] is 98.7% (inactive); in experiment [1] (setting [6]) it was 101%; in experiment [1] (setting [7]) it was 95.8%; in experiment [3], 110% (inactive). Further, the GFP response relative to DMSO in experiment [2] was 149% (inactive); in experiment [2] (setting [8]), 142%; in experiment [2] (setting [9]) it was 152%. Moreover, the GFP response, % of DMSO in experiment [4] is 107% (inactive); in experiment [5], 86.1% (inactive); in experiment [5] (setting [6]) it was 90.5%; in experiment [5] (setting [7]), 81.5%.
In the case of `Cc1cccc(N=c2c([N+](=O)[O-])nn(-c3ccc(Cl)cc3)n2O)c1`, the GFP response vs DMSO in experiment [1] is 97% (inactive); in experiment [1] (setting [6]), 95.1%; in experiment [1] (setting [7]), 97.7%; in experiment [3] it was 102% (inactive). Also, the GFP response relative to DMSO in experiment [2] is 111% (inactive); in experiment [2] (setting [8]), 104%; in experiment [2] (setting [9]) it was 114%. The GFP response, % of DMSO is 90.4% (inactive) in experiment [4], 107% (inactive) in experiment [5], 103% in experiment [5] (setting [6]) and 108% in experiment [5] (setting [7]).
Turning to `Brc1ccc2c(c1)OCCOCCOc1cc(Br)ccc1OCCOCCOCCO2`, the GFP response vs DMSO in experiment [1] is 99% (inactive); in experiment [1] (setting [6]) it was 98.4%; in experiment [1] (setting [7]), 96.9%; in experiment [3], 111% (inactive). Further, the GFP response relative to DMSO in experiment [2] is 126% (inactive); in experiment [2] (setting [8]), 123%; in experiment [2] (setting [9]) it was 126%. For the same compound, the GFP response, % of DMSO was 92.7% (inactive) in experiment [4], 96.9% (inactive) in experiment [5], 97.2% in experiment [5] (setting [6]) and 93.8% in experiment [5] (setting [7]).
With `CCOC(=O)C1(CCCc2ccccc2)CCN(C(=O)c2cc(C)nn2CC)CC1`, the GFP response vs DMSO in experiment [1] is 99.3% (inactive); in experiment [1] (setting [6]), 99.8%; in experiment [1] (setting [7]), 99.8%; in experiment [3], 97.5% (inactive). For the same compound, the GFP response relative to DMSO in experiment [2] is 98.8% (inactive); in experiment [2] (setting [8]), 102%; in experiment [2] (setting [9]) it was 98.5%. Also, the GFP response, % of DMSO was 99.3% (inactive) in experiment [4], 102% (inactive) in experiment [5], 104% in experiment [5] (setting [6]) and 101% in experiment [5] (setting [7]).
As to `COc1ccc(CC2=C(O)c3ccccc3C(=O)C2=O)cc1`, the GFP response vs DMSO in experiment [1] was 95.1% (inactive); in experiment [1] (setting [6]) it was 91.3%; in experiment [1] (setting [7]), 96.1%; in experiment [3], 97.2% (inactive). For the same compound, the values for the GFP response relative to DMSO in experiment [2], in experiment [2] (setting [8]) and in experiment [2] (setting [9]) were 129% (inactive), 113% and 135%, respectively. Besides, the GFP response, % of DMSO was 97% (inactive) in experiment [4], 80.6% (inactive) in experiment [5], 81.6% in experiment [5] (setting [6]) and 80.4% in experiment [5] (setting [7]).
`COc1cc(C)c(C)cc1S(=O)(=O)N1CCCCC1c1cccnc1` (stereo unspecified): the GFP response vs DMSO in experiment [1] was 98.4% (inactive); in experiment [1] (setting [6]), 98.8%; in experiment [1] (setting [7]), 99.2%; in experiment [3] it was 99.5% (inactive). Besides, the GFP response relative to DMSO was 102% (inactive) in experiment [2], 105% in experiment [2] (setting [8]) and 99.5% in experiment [2] (setting [9]). For the same compound, the GFP response, % of DMSO in experiment [4] is 100% (inactive); in experiment [5] it was 96.4% (inactive); in experiment [5] (setting [6]) it was 100%; in experiment [5] (setting [7]), 95.6%.
Turning to `N#C/C(=C\c1ccccn1)c1nc2ccccc2s1`, the GFP response vs DMSO is 170% (inactive) in experiment [1], 158% in experiment [1] (setting [6]), 172% in experiment [1] (setting [7]) and 1020% (active) in experiment [3]. In addition, the GFP response relative to DMSO in experiment [2] is 584% (active); in experiment [2] (setting [8]) it was 464%; in experiment [2] (setting [9]), 589%. Further, the GFP response, % of DMSO was 205% (active) in experiment [4], 506% (active) in experiment [5], 433% in experiment [5] (setting [6]) and 496% in experiment [5] (setting [7]).
For the compound `O=C(NCc1ccccc1)c1nc(S(=O)(=O)Cc2ccccc2)ncc1Cl`, the GFP response vs DMSO in experiment [1] is 101% (inactive); in experiment [1] (setting [6]), 99.2%; in experiment [1] (setting [7]), 98.5%; in experiment [3], 100% (inactive). Besides, the GFP response relative to DMSO in experiment [2] is 108% (inactive); in experiment [2] (setting [8]), 108%; in experiment [2] (setting [9]), 108%. Further, the GFP response, % of DMSO is 104% (inactive) in experiment [4], 96.5% (inactive) in experiment [5], 93.2% in experiment [5] (setting [6]) and 98.7% in experiment [5] (setting [7]).
`Clc1ccc(-n2cccc2)cn1`: the GFP response vs DMSO was 101% (inactive) in experiment [1], 99.2% in experiment [1] (setting [6]), 102% in experiment [1] (setting [7]) and 100% (inactive) in experiment [3]. Besides, the GFP response relative to DMSO in experiment [2] is 93.8% (inactive); in experiment [2] (setting [8]) it was 95.6%; in experiment [2] (setting [9]), 95.2%. Moreover, the GFP response, % of DMSO was 96.3% (inactive) in experiment [4], 99.1% (inactive) in experiment [5], 98.1% in experiment [5] (setting [6]) and 101% in experiment [5] (setting [7]).
Regarding `O=C(O)C1Sc2[nH]c(=O)sc2C2c3cc(Br)ccc3OC(=O)C12` (stereo unspecified), the GFP response vs DMSO in experiment [1] is 96.3% (inactive); in experiment [1] (setting [6]), 97.6%; in experiment [1] (setting [7]), 96.8%; in experiment [3], 195% (active). Moreover, the GFP response relative to DMSO in experiment [2] is 171% (active); in experiment [2] (setting [8]), 150%; in experiment [2] (setting [9]), 200%. The GFP response, % of DMSO was 102% (inactive) in experiment [4], 111% (inactive) in experiment [5], 108% in experiment [5] (setting [6]) and 113% in experiment [5] (setting [7]).
Consider `COc1ccc(CN2CCSc3sccc3C2=O)cc1`, for which the GFP response vs DMSO was 93.2% (inactive) in experiment [1], 90.7% in experiment [1] (setting [6]), 93.9% in experiment [1] (setting [7]) and 92.6% (inactive) in experiment [3]. Also, the GFP response relative to DMSO in experiment [2] is 110% (inactive); in experiment [2] (setting [8]) it was 109%; in experiment [2] (setting [9]) it was 112%. Moreover, the GFP response, % of DMSO in experiment [4] is 97.3% (inactive); in experiment [5], 102% (inactive); in experiment [5] (setting [6]), 103%; in experiment [5] (setting [7]) it was 102%.
On to `Cc1ccc(C(=O)OCC(=O)Nc2ccccc2Sc2ccccc2)cc1C`, for which the GFP response vs DMSO in experiment [1] is 99% (inactive); in experiment [1] (setting [6]), 97.8%; in experiment [1] (setting [7]), 99.7%; in experiment [3], 96.6% (inactive). Also, the values for the GFP response relative to DMSO in experiment [2], in experiment [2] (setting [8]) and in experiment [2] (setting [9]) were 96.1% (inactive), 99.7% and 97.2%, respectively. Further, the GFP response, % of DMSO in experiment [4] is 99.3% (inactive); in experiment [5] it was 103% (inactive); in experiment [5] (setting [6]), 103%; in experiment [5] (setting [7]) it was 105%.
Consider `COC(=O)C1CCN(C(=O)COC(=O)CCc2nc3ccccc3c(=O)[nH]2)CC1`, for which the GFP response vs DMSO in experiment [1] is 98.8% (inactive); in experiment [1] (setting [6]), 99.6%; in experiment [1] (setting [7]), 99.8%; in experiment [3] it was 99.5% (inactive). In addition, the GFP response relative to DMSO in experiment [2] was 97.7% (inactive); in experiment [2] (setting [8]), 97.9%; in experiment [2] (setting [9]), 96.5%. Besides, the GFP response, % of DMSO in experiment [4] was 98% (inactive); in experiment [5] it was 99.3% (inactive); in experiment [5] (setting [6]) it was 102%; in experiment [5] (setting [7]), 95.6%.
`COc1cccc(/C=N\NC(=O)c2cc(OCC(F)(F)F)ccc2OCC(F)(F)F)c1`: the GFP response vs DMSO in experiment [1] is 98.6% (inactive); in experiment [1] (setting [6]) it was 99.1%; in experiment [1] (setting [7]) it was 97.9%; in experiment [3] it was 100% (inactive). In addition, the GFP response relative to DMSO in experiment [2] is 94.1% (inactive); in experiment [2] (setting [8]), 92.8%; in experiment [2] (setting [9]), 92.9%. For the same compound, the GFP response, % of DMSO was 96% (inactive) in experiment [4], 99.7% (inactive) in experiment [5], 101% in experiment [5] (setting [6]) and 98.5% in experiment [5] (setting [7]).
Turning to `Cc1noc(/C=C/c2ccccn2)c1[N+](=O)[O-]`, the GFP response vs DMSO in experiment [1] was 95.6% (inactive); in experiment [1] (setting [6]), 96.1%; in experiment [1] (setting [7]) it was 90.8%; in experiment [3], 99% (inactive). The GFP response relative to DMSO is 139% (inactive) in experiment [2], 132% in experiment [2] (setting [8]) and 142% in experiment [2] (setting [9]). Besides, the GFP response, % of DMSO was 96.7% (inactive) in experiment [4], 90.1% (inactive) in experiment [5], 97.4% in experiment [5] (setting [6]) and 84.6% in experiment [5] (setting [7]).
